The whole screen tested about 360,000 compounds, of which about 770 (0.21%) were called active. Shown is part of a subset that was picked to be rich in actives. A number with no mark means an inactive call.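 Rule for the calls: active = inhibition at least 30% at 10 µM, raw YFP signal under a set limit, fluorescence ratio 0.5 to 1.5; inactive = the rest.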
target: Sentrin-specific protease 1 (Homo sapiens) (UniProt Q9P0U3); test: blockers of SENP1 SUMO protease activity – biochemical, FRET, uHTS, primary screen (AID 624204); conditions: recombinant SENP1 catalytic domain, CyPet-SUMO1-YPet FRET cleavage; at 10 µM; active compounds read high;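 note: 0% = enzyme with DMSO and 100% = no enzyme wells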
Sequence (Q9P0U3 419-644 limits assumed): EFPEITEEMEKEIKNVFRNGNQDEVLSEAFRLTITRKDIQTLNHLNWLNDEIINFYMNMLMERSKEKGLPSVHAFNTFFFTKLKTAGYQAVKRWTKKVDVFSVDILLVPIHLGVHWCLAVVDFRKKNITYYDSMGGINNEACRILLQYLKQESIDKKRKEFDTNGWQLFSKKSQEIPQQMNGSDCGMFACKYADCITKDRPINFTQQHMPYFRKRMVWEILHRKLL
Outline: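 Compound: 10 µM single point, 0.5% DMSO; Test system: hSENP1 catalytic domain, recombinant; Timing: 50 min reaction at room temperature; Technique: FRET, CFP and YFP emission; Control set: no-enzyme wells low, DMSO-plus-enzyme wells high control.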

| SMILES | inhibition |
| --- | --- |
| COc1ccccc1N=Nc1c(O)[nH]c(=S)[nH]c1=O | 48.9% (active) |
| O=C1N=c2ccccc2=C/C1=C\c1c(O)[nH]c(=S)[nH]c1=O | -11.3% |
| CC(CC(C#N)(c1ccccc1)c1ccccc1)N1CCCCC1 (stereo not given) | 1.04% |
| CCOCCc1c(O)[nH]c(=S)[nH]c1=O | -0.672% |
| CCCOC(=O)C1C2c3ccccc3C(c3ccccc32)C1C(=O)O (stereo not given) | -1.79% |

— PubChem BioAssay AID624204 (Sanford-Burnham Center for Chemical Genomics, 2012)
